Key:
[1] = system: cAMP antibody (ENZO cAMP-EIA); test: ENZO cAMP-EIA, acetylation protocol; type: binding; details: EC50cAMP/EC50Analog, acetylated
[2] = system: cAMP antibody (IBL cAMP-RIA); test: IBL cAMP-RIA; type: binding; details: EC50cAMP/EC50Analog
[3] = system: cGMP antibody (ENZO cGMP-EIA); test: ENZO cGMP-EIA, acetylation protocol; type: binding; details: for Specificity ENZO cGMP-EIA: EC50cGMP/EC50Analog, acetylated
[4] = system: cGMP antibody (IBL cGMP-RIA); test: IBL cGMP-RIA; type: binding; details: for Specificity IBL cGMP-RIA: EC50cGMP/EC50Analog
[5] = system: cGMP antibody (ENZO cGMP-EIA); test: ENZO cGMP-EIA, non-acetylated; type: binding; details: non-acetylated cGMP-EIA from ENZO
human platelets = test: Cell membrane permeability in washed human platelets; type: in vitro ADME; details: for cNMP conc. inside platelets (% of external): washed human platelets, 37°C, normally 20 min
Outline: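 Human blood from medication-free donors was collected into citrate–EGTA buffer. Platelet-rich plasma (300×g) was pelleted (380×g), washed in Hepes buffer pH 7.4 and used at 3 × 10^8 platelets/ml. Cells were exposed to analogs at 37°C, normally for 20 min or over a time course. They were lysed in […] buffer pH 8.1 with 1 mM IBMX on ice, then freeze/thaw and needle disruption. Lyophilized supernatant went to EIA, assuming a 5.2 fl cell volume.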

CHO cells = test: Cell membrane permeability in CHO cells; type: in vitro ADME, Chinese hamster; details: serum-free medium, normally 20 min
Outline: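 CHO cells were grown in DMEM with 10% FBS and 1% penicillin/streptomycin at 37°C, 5% CO2. Cells were exposed to various analog concentrations in serum-free medium, normally for 20 min, then PBS-washed. Lysis used hypotonic buffer on ice for 30 min, scraping, liquid-nitrogen freeze/thaw and needle disruption. Cleared supernatant was lyophilized for EIA. Intracellular concentration assumed a 1.5 pl cell volume; % permeability = intracellular/extracellular […].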

[6] = system: PKG (VASP phosphorylation) in human platelets; test: VASP phosphorylation western blot, pVASP Ser-239; type: cell-based; details: human platelets
Outline: (§1)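 Washed human platelets were exposed to various analog concentrations for the indicated times. Protein extracts (10 µg) were run on 9% reducing SDS-PAGE and wet-blotted to nitrocellulose. Blots were blocked in 3% milk/Tris-saline-Tween and probed 1:10,000 with 16C2 (pVASP Ser-239, PKG site) or 5C6 (pVASP Ser-157, PKA site). HRP goat anti-mouse (1:5,000) and ECL gave detection.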

PKG Iβ = details: ref Poppe et al. (2008); cited from earlier work
[7] = system: PKA (VASP phosphorylation) in human platelets; test: VASP phosphorylation western blot, pVASP Ser-157; type: cell-based; details: pVASP antibody 5C6
Outline: as §1

PKA II = details: ref Poppe et al. (2008); cited from earlier work
[8] = system: cAMP and cGMP antibodies of the tested immunoassays; test: Interference with the tested cAMP and cGMP immunoassays; type: binding
[9] = system: cGMP antibody (Cayman cGMP-EIA); test: Cayman cGMP-EIA; type: binding; details: EC50cGMP/EC50Analog

Which results are given for CCCC(=O)Nc1ncnc2c1ncn2[C@@H]1O[C@@H]2COP(=O)(O)O[C@H]2[C@H]1O [6-MB-cAMP, N^6-Monobutyryladenosine-3`,5`-cyclic monophosphate]?
Specificity ENZO cAMP-EIA [1]: 0.004; Specificity IBL cAMP-RIA [2]: 0.012

What does the source list for O=c1c2nc(Br)n([C@@H]3O[C@@H]4COP(=O)(O)O[C@H]4[C@H]3O)c2nc2[nH]c(-c3ccccc3)cn12 [8-Br-PET-cGMP, β-Phenyl-1,N^2-etheno-8-Bromoguanosine-3`,5`- cyclic monophosphate]?
Specificity ENZO cGMP-EIA [3]: 0.10; Percent of the cGMP affinity to the antibody ([3]; ENZO cGMP-EIA): 10%; Specificity IBL cGMP-RIA [4]: 0.015; Relative binding EC50cGMP/EC50Analog [5]: 0.08; cNMP conc. inside platelets (% of external) (human platelets): 30.9 ± 5.7%; cNMP conc. inside CHO cells (% of external) (CHO cells): 24.1 ± 9.7%; Concentration sufficient to activate PKG ([6]; VASP phosphorylation): 0.25 µM; Activation PKG Iβ Ka (PKG Iβ): 0.009 µM

Which “Specificity ENZO cAMP-EIA” value [1] does the source give for Nc1ncnc2c1nc(Br)n2[C@@H]1O[C@@H]2COP(=O)(O)O[C@H]2[C@H]1O [8-Br-cAMP, 8-Bromoadenosine-3`,5`- cyclic monophosphate] here?
The value was 0.004.

And the “Specificity IBL cAMP-RIA” value [2]?
Its value is 0.026.

What about the “Concentration needed for comparable VASP phosphorylation (PKA activation)” value [7] of the same molecule?
Its value is 500 µM.

And the “Activation PKA II Ka” value (PKA II)?
The value was 0.09 µM.

Which results are given for Nc1nc2c(nc(Br)n2[C@@H]2O[C@@H]3COP(=O)(O)O[C@H]3[C@H]2O)c(=O)[nH]1 [8-Br-cGMP, 8-Bromoguanosine-3`,5`- cyclic monophosphate]?
Cross-reactivity / binding to the cGMP antibody in the EIA, result in words [3]: strong cross-reactivity; Specificity ENZO cGMP-EIA [3]: 4.90; Specificity IBL cGMP-RIA [4]: 0.20; Binding constant relative to cGMP ([4]; IBL cGMP-RIA): ~20%; Relative binding EC50cGMP/EC50Analog [5]: 6.40; Time to equilibrium of inside/outside concentration (human platelets; platelets, Fig. 1b): 10 to 20 min; cNMP conc. inside platelets (% of external) (human platelets): 12.1 ± 3.5%; cNMP conc. inside CHO cells (% of external) (CHO cells): 13.5 ± 11.5%; Concentration for maximal VASP phosphorylation ([6]; after 20 min, pVASP antibody 16C2): 200 µM; Activation PKG Iβ Ka (PKG Iβ): 1.0 µM

For CO[C@@H]1[C@@H]2OP(=O)(O)OC[C@H]2O[C@H]1n1c(Sc2ccc(Cl)cc2)nc2c(N)ncnc21 [8-pCPT-2′-OMe-cAMP, 8-(4-Chlorophenylthio)-2`-O-methyladenosine-3`,5`- cyclic monophosphate], which “Specificity ENZO cAMP-EIA” value [1] is on record?
The value was 0.0003.

And the “Specificity ENZO cGMP-EIA” value [3]?
Its value is 0.0002.

What about the “Specificity IBL cAMP-RIA” value [2] of the same molecule?
Its value is 0.0066.

And the “Specificity IBL cGMP-RIA” value [4]?
Its value is <10^−4.

For Nc1ncnc2c1nc(Sc1ccc(Cl)cc1)n2[C@@H]1O[C@@H]2COP(=O)(O)O[C@H]2[C@H]1O [8-pCPT-cAMP, 8-(4-Chlorophenylthio)adenosine-3`,5`- cyclic monophosphate], which “Specificity ENZO cAMP-EIA” value [1] is on record?
The value was 0.0005.

For CCCCCCC(C(C)O)n1cnc2c(N)ncnc21.Cl (stereo not drawn) [EHNA, 3-(6-aminopurin-9-yl)nonan-2-ol hydrochloride], which “Interference / cross-reaction with the tested immunoassays, result in words” value (“Interference / cross-reaction” for short) [8] is on record?
The value was “do not interfere”.

Which “Specificity ENZO cAMP-EIA” value [1] does the source give for CC(C)Cn1c(=O)n(C)c(=O)c2[nH]cnc21 [IBMX, 3-Isobutyl-1-methylxanthine] here?
The value was <10^−5.

What about the “Specificity ENZO cGMP-EIA” value [3] of the same molecule?
Its value is <10^−6.

And the “Specificity IBL cAMP-RIA” value [2]?
The value was <10^−4.

And the “Specificity IBL cGMP-RIA” value [4]?
Its value is <10^−6.

And the “Specificity Cayman cGMP-EIA” value [9]?
Its value is <10^−5.

What about the “Interference / cross-reaction” value [8] of the same molecule?
Its value is “do not interfere”.

For Cn1c(=O)c2[nH]cnc2n(C)c1=O [Theophylline, 1,3-dimethyl-7H-purine-2,6-dione], which “Interference / cross-reaction” value [8] is on record?
The value was “do not interfere”.

Which “Specificity ENZO cGMP-EIA” value [3] does the source give for Nc1nc2c(ncn2[C@@H]2O[C@@H]3COP(=O)(O)O[C@H]3[C@H]2O)c(=O)[nH]1 [cGMP, Guanosine- 3`,5`- cyclic monophosphate] here?
Its value is 1.00.

What about the “Specificity IBL cGMP-RIA” value [4] of the same molecule?
Its value is 1.00.

And the “Specificity Cayman cGMP-EIA” value [9]?
Its value is 1.00.

What about the “Relative binding EC50cGMP/EC50Analog” value [5] of the same molecule?
The value was 1.00.

And the “Activation PKG Iβ Ka” value (PKG Iβ)?
Its value is 0.9 µM.
